# Measured values from different studies.
# Each line is one published result; the experiments were not run side by side.
# Target: Serine/threonine-protein kinase Nek6 (NEK6, Homo sapiens, UniProt Q9HC98)
SMILES,assay,conditions,remaining binding
CSc1cccnc1N1CCN(Cc2nc3ccccc3[nH]2)CC1,"cell-free assay, competition with immobilised ligand",1 µM,98%
CCN1CCN(Cc2ccc(C(=O)Nc3ccc(C)c(Oc4ccc5c(c4)CC(=O)N5)c3)cc2C(F)(F)F)CC1,"binding, competition with immobilised ligand",1 µM,100%
Cc1cnn2ncc(-c3ccnc(N(C)C)n3)c2c1,binding,1 µM,100%
Nc1ncc2c(n1)-c1c([nH]c3ccc(C#CC4CC4)cc13)CCCC2,"binding, competition with immobilised ligand",1 µM,90%
O=C(NCCCN1CCOCC1)c1ccc(Nc2nccc(-c3cc4ccccc4s3)n2)cc1,"binding, competition with immobilised ligand",1 µM,81%
O=C(NCc1ncc(C(F)(F)F)cc1Cl)c1ccc2c(c1)C1(CCS(=O)(=O)CC1)[C@H](C1CC1)N2S(=O)(=O)c1ccc(F)cc1,"cell-free assay, competition with immobilised ligand",1 µM,100%
COc1ncc2cc3ccccc3nc2c1C#N,"cell-free assay, competition with immobilised ligand",5 µM,100%
NS(=O)(=O)c1cc(NC(=O)C2(c3ccccc3Cl)CC2)ccc1Oc1cccc(Cl)c1,"cell-free assay, competition with immobilised ligand",1 µM,81%
C[C@H]1CCN(c2nccc(-c3cnn4ncccc34)n2)C1,binding,1 µM,100%
COc1cnc(Nc2cccc(S(N)(=O)=O)c2)nc1N1CCN(c2ccccc2)CC1,"binding, competition with immobilised ligand",1 µM,100%
N[C@H]1CCN(c2nccc(-c3cnn4ncccc34)n2)C1,binding,1 µM,100%
CCc1ccccc1C(=O)Nc1n[nH]c2c(C)c(F)c(C3C(C#N)=C(C)N(C)C(C)=C3C#N)cc12,"cell-free assay, competition with immobilised ligand",1 µM,75%
O=C(Nc1c[nH]nc1C(=O)NC1CCNCC1)c1cc(F)cc(F)c1,"binding, competition with immobilised ligand",1 µM,100%
c1cnn2ncc(-c3ccnc(N4CCC45COC5)n3)c2c1,binding,1 µM,94%
O=C(NCCCN1CCOCC1)c1ccc(Nc2ncc(Cl)c(-c3ccc(Cl)s3)n2)cc1,"binding, competition with immobilised ligand",1 µM,2.5%
C[C@H](c1cccc(C#N)c1)n1cc(Cl)cc(C(N)=O)c1=N,"cell-free assay, competition with immobilised ligand",1 µM,94%
COc1cnc(Nc2cccc(S(N)(=O)=O)c2)nc1N1CCN(c2ccccc2)C(=O)C1,"binding, competition with immobilised ligand",1 µM,98%
COc1cc(-c2cn(C3CCc4ccccc4N(CC(F)(F)F)C3=O)nn2)ccc1-n1ccc(C)n1 (stereo not shown),"cell-free assay, competition with immobilised ligand",1 µM,100%
CN(C)c1nccc(-c2cnn3ncccc23)n1,binding,1 µM,100%
Cc1cnc(Nc2ccc(C(=O)N3CCC(N4CCCC4)CC3)cc2)nc1-c1cc2ccccc2s1,"binding, competition with immobilised ligand",1 µM,10%
CC1=C(C#N)[C@@H](c2ccc3[nH]nc(C)c3c2)C(C#N)=C(c2ccc(Cl)cc2)N1,"cell-free assay, competition with immobilised ligand",1 µM,100%
CN(CCCC(F)(F)F)c1nccc(-c2cnn3ncccc23)n1,binding,1 µM,100%
